{"source": "ChEMBL document CHEMBL4382192", "about": "“Discovery of a potent dual ALK and EGFR T790M inhibitor” (Eur J Med Chem, 2017)", "key": {"[1]": {"experiment": "AUClast in mouse at 2 mg/kg, iv", "type": "ADME, organism-based", "parameters": "dose 2 mg/kg, route intravenous, time 0 - last", "settings": "in vivo"}, "[2]": {"experiment": "Volume of distribution at steady state in mouse at 2 mg/kg, iv", "type": "ADME, organism-based", "settings": "in vivo, read-out: Vdss"}, "[3]": {"system": "Tyrosine-protein kinase ABL1 (Homo sapiens), P00519 [F317L]", "experiment": "Binding affinity to human non-phosphorylated ABL1 F317L mutant (S229 to K512 residues) expressed in mammalian expression system assessed as residual binding level at 1 uM by Kinomescan method relative to control", "procedure,_shortened": "(§1)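 Kinome-wide selectivity panel run by the KINOMEscan method, with the test compound at a single concentration of 1 μM. Wild-type and mutant kinases were profiled in the same screen.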"}, "[4]": {"biological_target": "Aurora kinase A (Homo sapiens) (UniProt O14965)", "experiment": "Binding affinity to wild-type human partial length AURKA (E122 to K401 residues) expressed in mammalian expression system assessed as residual binding level at 1 uM by Kinomescan method relative to control"}, "[5]": {"biological_target": "Tyrosine-protein kinase CSK (Homo sapiens) (UniProt P41240)", "experiment": "Binding affinity to wild-type human full length CSK (M1 to L450 residues) expressed in bacterial expression system assessed as residual binding level at 1 uM by Kinomescan method relative to control"}, "[6]": {"biological_target": "Ephrin type-A receptor 5 (Homo sapiens) (UniProt P54756)", "experiment": "Binding affinity to wild-type human partial length EPHA5 (T627 to V930 residues) expressed in bacterial expression system assessed as residual binding level at 1 uM by Kinomescan method relative to control"}, "[7]": {"biological_target": "Vascular endothelial growth factor receptor 1 (Homo sapiens) (UniProt P17948)", "experiment": "Binding affinity to wild-type human partial length FLT1 (R781 to F1239 residues) expressed in bacterial expression system assessed as residual binding level at 1 uM by Kinomescan method relative to control"}, "[8]": {"biological_target": "Homeodomain-interacting protein kinase 2 (Homo sapiens) (UniProt Q9H2X6)", "experiment": "Binding affinity to wild-type human partial length HIPK2 (M153 to S564 residues) expressed in mammalian expression system assessed as residual binding level at 1 uM by Kinomescan method relative to control"}, "[9]": {"biological_target": "Interleukin-1 receptor-associated kinase 3 (Homo sapiens) (UniProt Q9Y616)", "experiment": "Binding affinity to wild-type human partial length IRAK3 (V147 to E596 residues) expressed in bacterial expression system assessed as residual binding level at 1 uM by Kinomescan method relative to control"}, "[10]": {"system": "Mast/stem cell growth factor receptor Kit (Homo sapiens), P10721 [L576P]", "sequence (P10721 whole entry L576P, the tested form may be a part)": "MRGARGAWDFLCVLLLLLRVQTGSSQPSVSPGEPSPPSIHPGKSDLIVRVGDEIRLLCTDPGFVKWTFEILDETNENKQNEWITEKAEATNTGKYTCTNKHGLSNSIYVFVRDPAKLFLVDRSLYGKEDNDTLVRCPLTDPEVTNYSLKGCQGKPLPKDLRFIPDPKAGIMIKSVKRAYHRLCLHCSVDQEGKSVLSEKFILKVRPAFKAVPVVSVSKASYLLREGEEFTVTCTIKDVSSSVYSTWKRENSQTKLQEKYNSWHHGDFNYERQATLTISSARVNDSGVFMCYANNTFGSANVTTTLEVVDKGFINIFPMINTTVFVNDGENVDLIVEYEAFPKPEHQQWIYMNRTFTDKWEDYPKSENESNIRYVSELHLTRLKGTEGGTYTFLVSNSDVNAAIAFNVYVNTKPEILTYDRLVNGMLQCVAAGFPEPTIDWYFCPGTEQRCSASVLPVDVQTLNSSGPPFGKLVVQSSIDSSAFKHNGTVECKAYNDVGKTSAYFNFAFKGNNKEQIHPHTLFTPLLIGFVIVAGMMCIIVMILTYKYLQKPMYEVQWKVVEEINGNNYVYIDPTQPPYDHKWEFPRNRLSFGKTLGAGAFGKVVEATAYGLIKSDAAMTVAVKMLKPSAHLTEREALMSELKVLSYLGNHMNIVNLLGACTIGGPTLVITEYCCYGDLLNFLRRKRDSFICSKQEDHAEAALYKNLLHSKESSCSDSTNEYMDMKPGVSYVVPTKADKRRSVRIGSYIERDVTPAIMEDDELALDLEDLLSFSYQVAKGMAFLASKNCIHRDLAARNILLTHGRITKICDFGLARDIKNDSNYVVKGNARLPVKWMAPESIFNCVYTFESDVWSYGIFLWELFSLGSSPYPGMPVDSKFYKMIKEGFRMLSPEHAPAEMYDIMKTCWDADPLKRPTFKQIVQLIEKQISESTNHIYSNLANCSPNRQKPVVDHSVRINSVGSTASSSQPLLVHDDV", "experiment": "Binding affinity to human partial length KIT L576P mutant (Y545 to D952 residues) expressed in bacterial expression system assessed as residual binding level at 1 uM by Kinomescan method relative to control", "procedure,_shortened": "as §1"}, "[11]": {"biological_target": "Serine/threonine-protein kinase MAK (Homo sapiens) (UniProt P20794)", "experiment": "Binding affinity to wild-type human partial length MAK (M1 to P314 residues) expressed in bacterial expression system assessed as residual binding level at 1 uM by Kinomescan method relative to control"}, "[12]": {"biological_target": "Maternal embryonic leucine zipper kinase (Homo sapiens) (UniProt Q14680)", "sequence (Q14680 whole entry, looked up, the tested form may be a part)": "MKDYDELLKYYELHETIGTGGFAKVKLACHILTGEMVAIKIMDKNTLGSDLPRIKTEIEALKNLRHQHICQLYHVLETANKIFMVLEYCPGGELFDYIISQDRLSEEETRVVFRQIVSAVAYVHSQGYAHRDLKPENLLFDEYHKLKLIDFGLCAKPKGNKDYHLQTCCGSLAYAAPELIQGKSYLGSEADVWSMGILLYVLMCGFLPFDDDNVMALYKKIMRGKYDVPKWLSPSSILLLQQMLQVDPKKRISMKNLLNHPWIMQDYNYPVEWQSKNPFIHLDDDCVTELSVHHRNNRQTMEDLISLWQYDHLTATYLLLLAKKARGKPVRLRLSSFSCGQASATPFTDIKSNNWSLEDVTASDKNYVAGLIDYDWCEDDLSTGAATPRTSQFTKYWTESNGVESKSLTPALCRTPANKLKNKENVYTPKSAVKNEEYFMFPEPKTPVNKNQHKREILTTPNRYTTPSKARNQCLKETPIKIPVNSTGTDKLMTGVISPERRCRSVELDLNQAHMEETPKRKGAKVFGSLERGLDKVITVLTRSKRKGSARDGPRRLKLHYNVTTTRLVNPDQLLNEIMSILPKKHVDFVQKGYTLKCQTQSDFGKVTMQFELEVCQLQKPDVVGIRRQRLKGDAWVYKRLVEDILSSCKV", "experiment": "Binding affinity to wild-type human full length MELK (M1 to V651 residues) expressed in bacterial expression system assessed as residual binding level at 1 uM by Kinomescan method relative to control", "procedure,_shortened": "(§2)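 Single-point kinome-wide KINOMEscan binding panel, test compound at 1 μM, run by the provider's standard protocol.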"}, "[13]": {"biological_target": "Misshapen-like kinase 1 (Homo sapiens) (UniProt Q8N4C8)", "experiment": "Binding affinity to wild-type human partial length MINK (M1 to K312 residues) expressed in mammalian expression system assessed as residual binding level at 1 uM by Kinomescan method relative to control"}, "[14]": {"biological_target": "Mitogen-activated protein kinase kinase kinase 10 (Homo sapiens) (UniProt Q02779)", "sequence (Q02779 whole entry, looked up, the tested form may be a part)": "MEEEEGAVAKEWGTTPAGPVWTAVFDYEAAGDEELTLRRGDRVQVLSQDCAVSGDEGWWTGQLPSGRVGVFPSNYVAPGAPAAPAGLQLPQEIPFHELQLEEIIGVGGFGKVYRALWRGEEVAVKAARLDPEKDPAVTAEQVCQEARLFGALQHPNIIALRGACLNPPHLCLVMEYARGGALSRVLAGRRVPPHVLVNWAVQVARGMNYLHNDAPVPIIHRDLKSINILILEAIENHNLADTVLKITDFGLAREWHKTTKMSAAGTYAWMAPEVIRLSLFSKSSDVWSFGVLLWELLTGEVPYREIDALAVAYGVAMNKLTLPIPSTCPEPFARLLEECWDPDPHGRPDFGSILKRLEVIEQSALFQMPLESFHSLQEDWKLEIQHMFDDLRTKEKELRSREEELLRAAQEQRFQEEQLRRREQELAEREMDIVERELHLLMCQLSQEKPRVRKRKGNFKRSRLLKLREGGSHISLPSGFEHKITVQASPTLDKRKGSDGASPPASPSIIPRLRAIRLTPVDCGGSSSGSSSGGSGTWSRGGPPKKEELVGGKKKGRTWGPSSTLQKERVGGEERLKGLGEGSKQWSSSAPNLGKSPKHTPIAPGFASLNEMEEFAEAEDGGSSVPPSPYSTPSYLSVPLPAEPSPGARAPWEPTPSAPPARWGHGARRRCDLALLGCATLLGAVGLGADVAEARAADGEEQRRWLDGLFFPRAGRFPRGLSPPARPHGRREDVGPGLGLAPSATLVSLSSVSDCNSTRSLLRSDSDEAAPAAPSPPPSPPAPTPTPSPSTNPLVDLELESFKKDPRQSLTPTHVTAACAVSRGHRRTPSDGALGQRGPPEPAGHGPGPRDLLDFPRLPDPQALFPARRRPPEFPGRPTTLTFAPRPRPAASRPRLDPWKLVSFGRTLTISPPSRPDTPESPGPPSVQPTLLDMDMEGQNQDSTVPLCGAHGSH", "experiment": "Binding affinity to wild-type human partial length MLK2 (V52 to W380 residues) expressed in bacterial expression system assessed as residual binding level at 1 uM by Kinomescan method relative to control"}, "[15]": {"biological_target": "Serine/threonine-protein kinase 26 (Homo sapiens) (UniProt Q9P289)", "experiment": "Binding affinity to wild-type human full length MST4 (M1 to P416 residues) expressed in mammalian expression system assessed as residual binding level at 1 uM by Kinomescan method relative to control", "procedure,_shortened": "as §2"}, "[16]": {"biological_target": "Cyclin-dependent kinase 15 (Homo sapiens) (UniProt Q96Q40)", "experiment": "Binding affinity to wild-type human full length PFTAIRE2 (M1 to W384 residues) expressed in bacterial expression system assessed as residual binding level at 1 uM by Kinomescan method relative to control", "procedure,_shortened": "as §2"}, "[17]": {"system": "Phosphatidylinositol 4,5-bisphosphate 3-kinase catalytic subunit alpha isoform (Homo sapiens), P42336 [H1047L]", "sequence (P42336 whole entry H1047L, the tested form may be a part, canonical isoform)": "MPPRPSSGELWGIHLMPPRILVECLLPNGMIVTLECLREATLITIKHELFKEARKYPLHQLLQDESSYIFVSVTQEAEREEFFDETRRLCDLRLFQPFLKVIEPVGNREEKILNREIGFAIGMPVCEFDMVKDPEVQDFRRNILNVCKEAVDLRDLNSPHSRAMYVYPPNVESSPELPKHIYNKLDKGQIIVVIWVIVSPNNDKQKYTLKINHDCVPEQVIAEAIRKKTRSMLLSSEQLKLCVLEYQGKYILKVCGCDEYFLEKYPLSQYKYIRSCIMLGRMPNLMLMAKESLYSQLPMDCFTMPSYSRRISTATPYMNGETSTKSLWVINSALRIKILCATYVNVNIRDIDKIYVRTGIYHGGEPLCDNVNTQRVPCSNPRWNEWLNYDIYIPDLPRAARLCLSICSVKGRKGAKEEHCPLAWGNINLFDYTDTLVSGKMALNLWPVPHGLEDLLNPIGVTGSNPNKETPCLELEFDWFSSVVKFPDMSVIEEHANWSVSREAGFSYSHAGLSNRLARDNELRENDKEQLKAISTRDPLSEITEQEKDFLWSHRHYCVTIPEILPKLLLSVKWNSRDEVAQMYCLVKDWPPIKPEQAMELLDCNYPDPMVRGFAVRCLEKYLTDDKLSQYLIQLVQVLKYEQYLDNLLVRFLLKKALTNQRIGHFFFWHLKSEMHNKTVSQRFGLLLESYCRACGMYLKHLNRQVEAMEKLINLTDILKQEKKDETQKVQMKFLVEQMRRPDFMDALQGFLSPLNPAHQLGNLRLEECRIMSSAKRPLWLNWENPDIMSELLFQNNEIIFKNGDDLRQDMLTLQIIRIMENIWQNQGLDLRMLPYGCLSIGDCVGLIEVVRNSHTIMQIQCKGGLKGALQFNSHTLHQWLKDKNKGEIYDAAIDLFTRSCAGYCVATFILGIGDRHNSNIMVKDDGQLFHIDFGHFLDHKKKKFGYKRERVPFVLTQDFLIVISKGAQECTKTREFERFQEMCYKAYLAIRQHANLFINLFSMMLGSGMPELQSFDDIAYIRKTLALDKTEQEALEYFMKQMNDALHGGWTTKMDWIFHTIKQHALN", "experiment": "Binding affinity to human partial length PIK3CA H1047L mutant (R108 to N1068 residues) expressed in mammalian expression system assessed as residual binding level at 1 uM by Kinomescan method relative to control"}, "[18]": {"system": "Proto-oncogene tyrosine-protein kinase receptor Ret (Homo sapiens), P07949 [M918T]", "experiment": "Binding affinity to human partial length RET M918T mutant (E713 to D1014 residues) expressed in bacterial expression system assessed as residual binding level at 1 uM by Kinomescan method relative to control", "procedure,_shortened": "as §1"}, "[19]": {"biological_target": "Serine/threonine-protein kinase RIO1 (Homo sapiens) (UniProt Q9BRS2)", "sequence (Q9BRS2 whole entry, the tested form may be a part)": "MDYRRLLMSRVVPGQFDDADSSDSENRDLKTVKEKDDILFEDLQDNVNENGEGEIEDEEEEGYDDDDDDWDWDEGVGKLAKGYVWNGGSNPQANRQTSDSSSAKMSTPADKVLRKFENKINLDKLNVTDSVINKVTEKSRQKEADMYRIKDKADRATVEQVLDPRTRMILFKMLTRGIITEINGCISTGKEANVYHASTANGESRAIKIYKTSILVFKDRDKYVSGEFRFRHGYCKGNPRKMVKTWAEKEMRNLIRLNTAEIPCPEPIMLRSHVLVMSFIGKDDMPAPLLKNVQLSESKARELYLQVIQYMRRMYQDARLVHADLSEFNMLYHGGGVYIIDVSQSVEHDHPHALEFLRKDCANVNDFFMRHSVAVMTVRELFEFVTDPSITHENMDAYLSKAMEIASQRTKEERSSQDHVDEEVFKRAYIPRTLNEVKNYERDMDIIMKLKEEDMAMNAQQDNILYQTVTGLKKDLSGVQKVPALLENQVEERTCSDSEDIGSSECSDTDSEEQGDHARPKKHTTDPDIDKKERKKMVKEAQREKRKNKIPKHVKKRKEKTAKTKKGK", "experiment": "Binding affinity to wild-type human full length RIOK1 (M1 to K568 residues) expressed in bacterial expression system assessed as residual binding level at 1 uM by Kinomescan method relative to control", "procedure,_shortened": "as §2"}, "[20]": {"biological_target": "Rho-associated protein kinase 2 (Homo sapiens) (UniProt O75116)", "experiment": "Binding affinity to wild-type human partial length ROCK2 (M1 to T431 residues) expressed in mammalian expression system assessed as residual binding level at 1 uM by Kinomescan method relative to control"}, "[21]": {"biological_target": "Serine/threonine-protein kinase 16 (Homo sapiens) (UniProt O75716)", "experiment": "Binding affinity to wild-type human partial length STK16 (G11 to I305 residues) expressed in bacterial expression system assessed as residual binding level at 1 uM by Kinomescan method relative to control"}, "[22]": {"biological_target": "BDNF/NT-3 growth factors receptor (Homo sapiens) (UniProt Q16620)", "experiment": "Binding affinity to wild-type human partial length TRKB (Q547 to G838 residues) expressed in mammalian expression system assessed as residual binding level at 1 uM by Kinomescan method relative to control"}, "[23]": {"biological_target": "Tyrosine-protein kinase ZAP-70 (Homo sapiens) (UniProt P43403)", "sequence (P43403 whole entry, the tested form may be a part)": "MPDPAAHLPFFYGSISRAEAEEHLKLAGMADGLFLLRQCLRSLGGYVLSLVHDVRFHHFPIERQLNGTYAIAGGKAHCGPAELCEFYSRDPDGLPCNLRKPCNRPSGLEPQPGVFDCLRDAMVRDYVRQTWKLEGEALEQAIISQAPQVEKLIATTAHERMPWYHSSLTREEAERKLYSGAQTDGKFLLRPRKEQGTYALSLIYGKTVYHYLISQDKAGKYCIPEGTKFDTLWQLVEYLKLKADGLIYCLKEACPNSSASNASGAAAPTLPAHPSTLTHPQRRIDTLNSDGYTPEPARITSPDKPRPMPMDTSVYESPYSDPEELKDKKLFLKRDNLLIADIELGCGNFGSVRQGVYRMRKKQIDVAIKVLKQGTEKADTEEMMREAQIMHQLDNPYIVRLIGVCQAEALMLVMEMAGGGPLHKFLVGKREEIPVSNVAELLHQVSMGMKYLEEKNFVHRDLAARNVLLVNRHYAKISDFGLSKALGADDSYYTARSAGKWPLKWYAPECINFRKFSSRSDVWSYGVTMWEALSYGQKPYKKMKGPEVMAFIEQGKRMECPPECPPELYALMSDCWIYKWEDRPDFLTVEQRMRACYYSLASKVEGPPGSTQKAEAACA", "experiment": "Binding affinity to wild-type human partial length ZAP70 (D20 to G299 residues) expressed in mammalian expression system assessed as residual binding level at 1 uM by Kinomescan method relative to control"}, "CYP2D6": {"biological_target": "CYP2D6 (Homo sapiens, UniProt P10635)", "experiment": "Residual activity of CYP2D6 in human liver microsomes at 10 uM using dextromethorphan O-demethylase as substrate preincubated for 5 mins followed by NADPH addition measured after 15 mins by LC/MS/MS analysis relative to control", "settings": "probe dextromethorphan (O-demethylation)"}}, "data": [{"compound": "C=CC(=O)Nc1cc(Nc2ncc(Cl)c(Nc3ccccc3S(=O)(=O)C(C)C)n2)c(OC)cc1N(C)CCN(C)C", "values": [{"measurement": "AUC(0-t)", "setting": "[1]", "value": 1290, "unit": "ng·h/mL"}, {"measurement": "Vd", "setting": "[2]", "value": 2.66, "unit": "L/kg"}, {"measurement": "Activity", "setting": "[3]", "value": 0.8, "unit": "%"}, {"measurement": "Activity", "setting": "[4]", "value": 4.2, "unit": "%"}, {"measurement": "Activity", "setting": "[5]", "value": 69, "unit": "%"}, {"measurement": "Activity", "setting": "[6]", "value": 88, "unit": "%"}, {"measurement": "Activity", "setting": "[7]", "value": 47, "unit": "%"}, {"measurement": "Activity", "setting": "[8]", "value": 94, "unit": "%"}, {"measurement": "Activity", "setting": "[9]", "value": 37, "unit": "%"}, {"measurement": "Activity", "setting": "[10]", "value": 9.1, "unit": "%"}, {"measurement": "Activity", "setting": "[11]", "value": 100, "unit": "%"}, {"measurement": "Activity", "setting": "[12]", "value": 54, "unit": "%"}, {"measurement": "Activity", "setting": "[13]", "value": 34, "unit": "%"}, {"measurement": "Activity", "setting": "[14]", "value": 80, "unit": "%"}, {"measurement": "Activity", "setting": "[15]", "value": 29, "unit": "%"}, {"measurement": "Activity", "setting": "[16]", "value": 90, "unit": "%"}, {"measurement": "Activity", "setting": "[17]", "value": 86, "unit": "%"}, {"measurement": "Activity", "setting": "[18]", "value": 9.7, "unit": "%"}, {"measurement": "Activity", "setting": "[19]", "value": 92, "unit": "%"}, {"measurement": "Activity", "setting": "[20]", "value": 96, "unit": "%"}, {"measurement": "Activity", "setting": "[21]", "value": 64, "unit": "%"}, {"measurement": "Activity", "setting": "[22]", "value": 30, "unit": "%"}, {"measurement": "Activity", "setting": "[23]", "value": 77, "unit": "%"}, {"measurement": "Activity at […], 10 µM", "setting": "CYP2D6", "value": 90, "unit": "%"}]}]}
